Tests used:
P388 [1] = assay: In vivo antineoplastic activity against P388 leukemia; format: functional, Mus musculus
Method in brief: (§1)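 Murine P388 lymphocytic leukemia screen, with tumor implanted ip and drug given ip. Response is %T/C = (median survival of treated / median survival of control) × 100, reported at the optimal dose per dose in mg/kg. Mitomycin C was run concurrently. MED is the lowest mg/kg per dose that reaches the criterion %T/C.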

P388 [2] = assay: In vivo antineoplastic activity of mitomycin C sample run concurrently against P388 leukemia screen (optimal dosage); format: functional, Mus musculus; method in brief: as §1
P388 [3] = assay: In vivo antineoplastic activity against P388 leukemia screen inoculated intraperitoneally expressed as minimum effective dose; format: functional; details: Mus musculus, P388, ip; read-out: MED; method in brief: as §1
B16 [4] = assay: In vivo antineoplastic activity of mitomycin C sample run concurrently against B16 melanoma screen (optimal dosage); format: functional, Mus musculus
Method in brief: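 Murine B16 melanoma test, with tumor implanted sc and treatment given iv. Activity is %T/C = (median survival of treated / median survival of untreated control) × 100, reported at the optimal dose in mg/kg per dose. A mitomycin C sample was run alongside. MED is the minimum mg/kg per dose meeting the activity criterion for %T/C.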

B16 [5] = assay: In vivo antineoplastic activity against B16 melanoma screen inoculated subcutaneously expressed as minimum effective dose
B16 [6] = assay: In vivo antineoplastic activity against B16 melanoma screen inoculated subcutaneously. Value in parenthesis indicates the optimal dosage
B16 [7] = assay: In vivo antineoplastic activity against B16 melanoma screen inoculated intraperitoneally expressed as minimum effective dose; format: functional, Mus musculus
B16 [8] = assay: In vivo antineoplastic activity against B16 melanoma screen inoculated intraperitoneally. Value in parenthesis indicates the optimal dosage; format: functional, Mus musculus

Compound	T/C (P388 [1])	T/C (P388 [2])	minimal effective dose (P388 [3])	T/C (B16 [4])	MED (B16 [5])	T/C (B16 [6])	MED (B16 [7])	T/C (B16 [8])
CNC(=S)N1[C@H]2CN3C4=C(C(=O)C(N)=C(C)C4=O)[C@@H](COC(N)=O)[C@@]3(OC)[C@@H]21	95%	152%	–	–	–	–	–	–
CO[C@@]12[C@H](COC(N)=O)C3=C(C(=O)C(C)=C(N)C3=O)N1C[C@H]1[C@H]2N1C(=S)SC	122%	>333%	–	–	–	–	–	–
CO[C@@]12[C@H](COC(N)=O)C3=C(C(=O)C(C)=C(N)C3=O)N1C[C@H]1[C@H]2N1C(=O)SC	132%	142%	12.8 mg/kg	–	–	–	–	–
COC(=O)N1[C@H]2CN3C4=C(C(=O)C(N)=C(C)C4=O)[C@@H](COC(N)=O)[C@@]3(OC)[C@@H]21	194%	275%	3.2 mg/kg	147%	6.4	165%	–	–
CNC(=O)N1[C@H]2CN3C4=C(C(=O)C(N)=C(C)C4=O)[C@@H](COC(N)=O)[C@@]3(OC)[C@@H]21	121%	142%	–	–	–	–	–	–
CO[C@@]12[C@H](COC(N)=O)C3=C(C(=O)C(C)=C(N)C3=O)N1C[C@H]1[C@H]2N1C(=O)Sc1ccccc1	200%	275%	1.6 mg/kg	147%	1.6	156%	–	–
CO[C@@]12[C@H](COC(N)=O)C3=C(C(=O)C(C)=C(N)C3=O)N1C[C@H]1[C@H]2N1/C(S)=N\c1ccccc1	127%	200%	2.56 mg/kg	–	–	–	–	–
CO[C@@]12[C@H](COC(N)=O)C3=C(C(=O)C(C)=C(N)C3=O)N1C[C@H]1[C@H]2N1C(=S)Oc1ccccc1	162%	152%	51.2 mg/kg	–	–	–	–	–
CO[C@@]12[C@H](COC(N)=O)C3=C(C(=O)C(C)=C(N)C3=O)N1C[C@H]1[C@H]2N1C(=S)Sc1ccccc1	167%	172%	12.8 mg/kg	–	–	–	–	–
CO[C@@]12[C@H](COC(N)=O)C3=C(C(=O)C(C)=C(N)C3=O)N1C[C@H]1[C@H]2N1C(=O)Oc1ccccc1	194%	275%	1.6 mg/kg	147%	–	–	3.2	165%
CO[C@@]12[C@H](COC(N)=O)C3=C(C(=O)C(C)=C(N)C3=O)N1C[C@H]1[C@H]2N1C(=O)Nc1ccccc1	116%	142%	–	–	–	–	–	–
